tolC growth inh = growth inhibitors of E. coli BW25113 tolC mutant. OD615. growth inhibition, % at 10 µM (by protocol). actives 2.2% (n = 65,000). AID 573;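 active = growth inhibition at or above a cutoff equal to the mean over every tested compound plus 3 SD, cut at about 60% in these data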;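 also: growth measured after 20 h incubation at 37 °C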
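System: E. coli ΔtolC::kan strain BW25113; Buffer or medium: LB broth supplemented with 50 µg/mL kanamycin; Compound: 10 µM final, single dose; Incubation: bacterial growth with compound for 20 h at 37 °C; Signal: A615 absorbance measurement; Evaluation: growth inhibition in percent.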
E coli WT exp = growth inhibitors of E. coli BW25113 wild type. OD600 absorbance. growth inhibition, % at 100 µM. actives 0.15% (n = 98,000). AID 710;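 active = growth inhibition above about 50% at one test dose, limit read from the data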;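 also: growth measured after 20 h incubation at 37 °C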
PostGolgi ctrl = inhibits growth of the yeast control strain | AID 738 | inhibition, % at 10 µM | actives 5% (n = 98,000) | efflux-deficient yeast background strain, growth absorbance A615, 16 h
PostGolgi yeast = growth inhibition of a yeast mutant, post-Golgi transport screen. post-Golgi transport phenotypic cell assay. inhibition, % at 10 µM. actives 0.9% (n = 98,000). AID 739;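 also: yeast cells grown in 1536-well plates; yeast grown about 18 h at 30C before absorbance read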
Cav3 T inh = blocks human Cav3.2 T-type calcium channel | O95180 | Cav3.2-expressing cells, Fluo-4 calcium fluorescence FDSS; active compounds read low | B-score at 10 µM | actives 4% (n = 100,000) | AID 449739;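 active = single-dose well whose peak fluorescence ratio is a statistical outlier from its plate by either plate-standardised score or position-corrected B-score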
Numbers stand for hits; . = inactive; / = no result given; ! = not confirmed by another sample. The list is not random: actives were taken first. Their share in the collection is about 8.4%. Rule as the data show it, unless noted: active = inhibition above about 30%; inactive = the rest.

SMILES | tolC growth inh | E coli WT exp | PostGolgi ctrl | PostGolgi yeast | Cav3 T inh
O=C(CSc1nnc(-c2ccccn2)n1Cc1ccco1)c1ccccc1 | . | . | 31 | . | .
O=C(Nc1ccc(S(=O)(=O)N2CCc3ccccc32)cc1)c1ccc2c(c1)OCO2 | . | . | 37 | . | .
CCCN1CCC(=O)N([C@H](CSc2ccc(OC)cc2)c2ccccc2)CC1 | / | / | / | / | .
Cc1ccc(S(=O)(=O)C(C#N)c2nc3ccccc3nc2N2CCC(C)CC2)cc1 (configuration not stated) | . | . | . | . | .
COc1ccc(CNC(=O)C(C#N)c2nc3ccccc3nc2N2CCN(C)CC2)cc1 (configuration not stated) | . | . | . | . | .
CCC1(C)Cc2ccccc2-c2nc3n(c(=O)c21)CCCCC3 (configuration not stated) | 100 | . | . | . | .
COC(=O)c1ccc(Cl)c(NS(=O)(=O)c2ccc3c(c2)OCCO3)c1 | . | . | . | . | -5.4
CN1C(=O)/C(=C2\SC(N3CCCCCC3)=NC2=O)c2ccccc21 | / | . | 42.2 | . | .
Cn1cccc1Cc1nnc(SCC(=O)N2CCCC2)n1CCc1ccccc1 | . | . | . | . | .
CCOC(=O)c1cc(NC(=O)c2ccoc2C)cc(C(=O)OCC)c1 | . | . | . | . | .
COc1cccc(NC(=O)N(C2CCCCC2)C(C)c2cccs2)c1 (configuration not stated) | / | . | . | . | .
COC(=O)C(Cc1cnc(Cl)s1)(C(=O)OC)c1ccc(C(F)(F)F)cc1[N+](=O)[O-] | / | . | . | . | -8.6
COCCNC(=O)Cn1c(=O)n(C)c2ccccc21 | / | . | . | . | .
Cc1ccc(N2CC(C(=O)NC3=NCCS3)CC2=O)cc1 (configuration not stated) | . | . | . | . | .
Cc1ccc(C2CC(=O)NC(SCC(=O)Nc3nccs3)=C2C#N)cc1 (configuration not stated) | / | . | . | . | .
O=C(COc1ccc(Cl)cc1Cl)NCCC1=CCCCC1 | / | . | 48 | . | .
CCCCNS(=O)(=O)c1ccc2nc(SCC(=O)c3ccccc3OC)[nH]c2c1 | / | . | . | . | .
Fc1ccc(-c2csc3ncnc(Nc4ccc(N5CCOCC5)cc4)c23)cc1 | / | . | . | . | .
COc1ccc(S(=O)(=O)N2CCN(CC(=O)Nc3ccc(F)c(F)c3)CC2)cc1 | . | . | . | . | -4.9
CSc1ncc(Cl)c(C(=O)Nc2nnc(SC)s2)n1 | . | . | . | . | .
COc1ccc(NC(=O)c2onc(C)c2Cl)cc1OC | / | . | 34 | . | .
CC1(C)[C@@H](O)CC[C@]2(C)C3C(O)C=C4[C@H]5C[C@@](C)(C(=O)O)CC[C@]5(C)CC[C@]4(C)[C@]3(C)CC[C@@H]12 (some centres not stated) | / | / | / | / | .
CCOC(=O)c1cccc(Nc2nc(-c3cccnc3)nc3ccccc23)c1 | / | . | 68 | . | /
O=C(NCc1cccc(Br)c1)C1CC(c2ccc(C(F)(F)F)cc2)=NO1 (configuration not stated) | / | / | / | / | .
CC(C)Oc1ccc(Cc2cnc(N)nc2N)cc1 | / | 71 | . | . | .
SMILES | tolC growth inh | E coli WT exp | PostGolgi ctrl | PostGolgi yeast | Cav3 T inh
CCCOc1ccc(-c2nc(OCC)c3ccccc3n2)cc1 | / | . | . | . | .
CCOC(=O)c1ccccc1NC1c2ccccc2C(=O)N1C1CCN(C(=O)OCC)CC1 (configuration not stated) | . | . | . | . | -5.8
CCCOc1ccc(OC(=O)c2ccc(Br)o2)cc1 | . | . | . | . | .
CCC1(C)Cc2ccccc2-c2nc(NCCO)n(-c3ccc(C)cc3)c(=O)c21 (configuration not stated) | / | . | 35 | . | .
c1ccc(-c2noc(-c3cccc4ccccc34)n2)cc1 | 70 | . | . | . | .
COc1cccc(CNC(=O)CCS(=O)(=O)c2cccs2)c1 | / | . | . | . | .
Cc1cc(C)c(S(=O)(=O)N2CCN(c3ccc([N+](=O)[O-])c(-n4nc(C)cc4C)c3)CC2)c(C)c1 | / | . | . | . | .
CC(NC(=O)c1cccc(F)c1)C(c1cccs1)N1CCN(C)CC1 (configuration not stated) | . | . | . | . | .
CCCCCc1cc(O)c2c(C)cc(=O)oc2c1 | 86 | . | 61 | . | .
Cc1cc(NC(=O)c2oc3ccccc3c2C)ccc1-n1cnnn1 | . | . | 34.3 | . | .
O=C(CCSCc1ccccc1Cl)N1CCN(c2cccc(Cl)c2)CC1 | / | . | . | . | .
O=C1c2ccccc2C(=O)C1c1ccnc2ccccc12 | / | / | / | / | .
O=C(CSc1nnc(-c2ccccn2)n1Cc1ccco1)c1ccc(Cl)cc1 | . | . | . | . | -5
N#C/C=C(/N)N1CCN(c2ccc(Cl)c(Cl)c2)CC1 | / | . | . | 32 | .
CC1(C(=O)NC2CCCCCCC2)CCC(=O)N1Cc1cccs1 (configuration not stated) | / | . | . | . | .
CC(C)(C)NS(=O)(=O)c1ccc(CCC(=O)Nc2cc(Cl)ccc2Oc2ccccc2)cc1 | / | . | . | . | -5.3
Fc1cccc2sc(Nc3nnc(-c4ccccc4)o3)nc12 | . | . | . | . | -5.04
Cc1oc(-c2ccccc2)nc1Cn1cccc1C1=NC(c2ccccc2)CO1 (configuration not stated) | . | . | . | . | -5.6
O=C(CSc1nnc(-c2cnccn2)n1Cc1ccco1)c1ccccc1 | . | . | . | . | .
CCCc1cc(=O)[nH]c(SCC(=O)c2cc(C)n(C(C)COC)c2C)n1 (configuration not stated) | . | . | 48.6 | . | /
COc1ccccc1CNC(=O)C1CCN(Cc2nc(-c3cccc(Cl)c3)oc2C)CC1 | . | . | . | . | -5.8
O=C(CSc1nnnn1C1CCCCC1)N1CCCC1 | . | . | . | . | .
Cn1c(C(C#N)C2=C(Cl)C(=O)N(c3ccccc3)C2=O)nc2ccccc21 (configuration not stated) | . | . | . | . | .
O=C(c1ccccc1Cl)N1N=C(c2ccc(Br)cc2)CC1c1nc2ccccc2[nH]1 (configuration not stated) | / | . | 63.9 | . | .
Cc1cccc(NC(=O)C23CCC(C)(C2Br)C3(C)C)c1 (configuration not stated) | / | . | . | . | -5.4
SMILES | tolC growth inh | E coli WT exp | PostGolgi ctrl | PostGolgi yeast | Cav3 T inh
O=C(NC12CC3CC(CC(C3)C1)C2)c1ccccc1O | 62 | . | . | . | .
COc1cc2c(C(=O)O)c(C)n(CC(C)C)c2c2ccccc12 | / | . | 33 | . | /
CCc1ccc2nc(SCC(=O)N3CCCCC3)c(C#N)cc2c1 | / | / | / | / | .
C[C@@H]1CC[C@@]2(O[C@@H](CCO)C[C@@H](O)[C@@H]2O)O1 | / | / | / | / | .
COc1ccc(C2(CNC(=O)CCC(=O)O)CCCC2)cc1 | . | . | . | . | .
CCOC(=O)N1CCc2c(sc(NC(=O)c3ccc(Cl)s3)c2C(N)=O)C1 | 73 | . | . | . | .
CN1CCN(c2nc(-c3cccnc3)nc3ccccc23)CC1 | . | . | . | . | .
O=C(COc1ccc2ccccc2c1CN1CCOCC1)N1CCc2ccccc21 | . | . | . | . | .
Cc1ccc(CN2C(=O)[C@H]3Cc4c([nH]c5ccccc45)C(C)(C)N3C2=O)cc1 | / | / | / | / | .
Cc1nc(CNS(=O)(=O)c2ccccc2F)cs1 | . | / | / | / | .

Bioassay records as filed in PubChem BioAssay.
